These results are taken from ChEMBL document CHEMBL1155025, “Xanthones from the botanical dietary supplement mangosteen (Garcinia mangostana) with aromatase inhibitory activity” (J Nat Prod, 2008).

One may read the pIC50 as the IC50 on a negative log10 scale, so that one unit is a factor of ten.

In series [1] the target is T1, Aromatase (Homo sapiens, UniProt P11511).
T1 sequence (P11511 whole entry): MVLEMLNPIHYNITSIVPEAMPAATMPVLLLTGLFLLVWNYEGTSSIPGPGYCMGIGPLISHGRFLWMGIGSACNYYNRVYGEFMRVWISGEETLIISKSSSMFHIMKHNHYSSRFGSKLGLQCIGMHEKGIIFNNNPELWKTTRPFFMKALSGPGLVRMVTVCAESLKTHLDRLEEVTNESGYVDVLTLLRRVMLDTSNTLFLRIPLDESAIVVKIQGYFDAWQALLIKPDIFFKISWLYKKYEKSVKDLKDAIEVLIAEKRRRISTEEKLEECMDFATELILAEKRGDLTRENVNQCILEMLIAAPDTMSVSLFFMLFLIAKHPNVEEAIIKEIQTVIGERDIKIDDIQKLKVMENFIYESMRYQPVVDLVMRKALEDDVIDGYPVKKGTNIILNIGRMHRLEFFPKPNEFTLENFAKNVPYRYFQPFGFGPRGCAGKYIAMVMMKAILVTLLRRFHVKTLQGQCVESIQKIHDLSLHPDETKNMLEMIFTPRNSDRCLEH
Description: Inhibition of aromatase over-expressed in human SKBR3 cells. Type of series: cell-based, SK-BR-3. The procedure, abridged:
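SK-BR-3 human breast cancer cells overexpressing aromatase were treated in triplicate at various concentrations (screen at 50 µM), with 0.1% DMSO as negative control and 10 nM letrozole as positive control. Read-out was pmol 3H2O formed per hour per 10^6 live cells. Percent control activity was calculated versus DMSO.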

Series [2] concerns the target T1, Aromatase. Description: Inhibition of aromatase over-expressed in human SKBR3 cells at 50 uM relative to control. Further details: scale not given: the % may be the effect or the level left. Type of series: cell-based. To be noted: SK-BR-3, human; read-out: Activity. The procedure, abridged: (§1)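 SK-BR-3 human breast cancer cells overexpressing aromatase, treated in triplicate. 0.1% DMSO serves as negative control. Tritiated water formation is read as pmol 3H2O/h per 10^6 live cells and expressed as percent control activity versus DMSO.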

In series [3] the target is T1, Aromatase. Description: Inhibition of aromatase in human placental microsomes at 20 ug/ml relative to control. Further details: species or system Placenta; scale not given: the % may be the effect or the level left. In outline:
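Radiometric placental microsome assay with samples at 20 µg/mL in DMSO, in triplicate. 100 nM [1β-3H]androstenedione, pH 7.0 phosphate buffer, 5% propylene glycol, and NADPH-regenerating system. Reaction started with 50 µg microsomes, run 15 min at 37 °C, and stopped with CHCl3. 3H2O counted; percent control activity taken relative to DMSO.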

Series [4] deals with T1, Aromatase. Description: Inhibition of aromatase in human placental microsomes. Further details: species or system Placenta. The procedure, abridged:
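Human term placental microsomes (50 µg, processed at 4 °C) incubated for 15 min at 37 °C with 100 nM [1β-3H]androstenedione in 0.1 M potassium phosphate pH 7.0, 5% propylene glycol, and NADPH-regenerating system. Quenched with CHCl3; 3H2O in aqueous layer counted by scintillation. IC50 derived from dose-response testing.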

Series [5] has as its system SK-BR-3. Description: Cytotoxicity against human SKBR3 cells assessed as survival by MTT assay relative to control. Type of series: functional. The procedure, abridged: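 MTT viability assay in SK-BR-3 human breast cancer cells that overexpress aromatase. Cells exposed to samples in DMSO, with DMSO as negative control. Six replicates. Read-out is percent cell survival relative to the DMSO control. IC50 obtained from a concentration–response curve.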

For series [6], the target named is T1, Aromatase. Description: Inhibition of aromatase over-expressed in human SKBR3 cells at 10 nM relative to control. Type of series: cell-based. Conditions: SK-BR-3, human; read-out: Activity. Further details: scale not given: the % may be the effect or the level left. The procedure, abridged:
as §1

pIC50: −log10 of the molar value.

Take `CC(C)=CCc1c(O)cc2oc3cc(O)c(O)c(CC=C(C)C)c3c(=O)c2c1O`: the figures for the pIC50 in series [1] and in series [4] were 5.30 and 5.16, respectively. The activity at 50 µM in series [2] was -0.5%. This compound returned an Activity in series [3] of 4.7%.

Compound `COc1c(CC=C(C)C)c(O)c2c(=O)c3c(O)ccc(O)c3oc2c1CC=C(C)C` yielded an Activity in series [3] of 55.1%.

On to `COc1c(O)cc2oc3cc(O)c4c(c3c(=O)c2c1CC=C(C)C)OC(C)(C)CC4`, for which the Activity in series [3] stood at 52.6%.

In turn, `CC(C)=CCc1c(O)c(CC=C(C)C)c2oc3c(O)cccc3c(=O)c2c1O` [8-DEOXYGARTANIN] displayed an Activity in series [3] of 82.6%.

Compound `COc1c(CC=C(C)C)c(O)c2c(=O)c3cccc(O)c3oc2c1CC=C(C)C` [CUDRAXANTHONE G] came in with an Activity in series [3] of 57.8%.

Take `COc1c(O)cc2oc3cc(O)c(CC=C(C)C)c(O)c3c(=O)c2c1CCC(C)(C)O` [GARCINONE D]: the activity at 50 µM in series [2] amounted to 50.7%. In addition, the Activity in series [3] was determined as 10%. Also, the Survival in series [5] was 89.4%. In addition, the pIC50 in series [4] is 5.28.

As to `CC(C)=CCc1c(O)cc2oc3c(CC=C(C)C)c(O)c(O)c(CC=C(C)C)c3c(=O)c2c1O` [GARCINONE E], in series [2], the activity at 50 µM came out at 32.3%. Moreover, the Activity in series [3] worked out at 23.9%. The Survival in series [5] is 52.3%. In series [4], the negative-log IC50 (pIC50) is 4.60.

In series [3], `CC(C)=CCc1c(O)c(CC=C(C)C)c2oc3c(O)ccc(O)c3c(=O)c2c1O` [GARTANIN] came in with an Activity of 75.9%.

For the compound `N#Cc1ccc(C(c2ccc(C#N)cc2)n2cncn2)cc1` [LETROZOLE], the activity at 0.01 µM in series [6] came to 7.4%.

Turning to `CC(C)=CCC/C(C)=C/Cc1c(O)cc2oc3c(O)cccc3c(=O)c2c1O` [MANGOSTINONE], the Activity in series [3] was found to be 78.8%.

Turning to `COc1c(O)cc2oc3cc(O)c(CC=C(C)C)c(O)c3c(=O)c2c1CC=C(C)C` [MANGOSTIN], the activity at 50 µM in series [2] came out at 59.4%. This compound gave an Activity in series [3] of 22.2%. Also, the Survival in series [5] is listed as 18.4%. This compound showed a pIC50 in series [4] of 4.68.

`CC(C)=CCC/C(C)=C/Cc1c(O)cc2oc3c(O)ccc(O)c3c(=O)c2c1O` [SMEATHXANTHONE A] registered an Activity in series [3] of 80.8%.

In series [3], `CC(C)=CCc1c(O)cc2oc3c(CC=C(C)C)c(O)c4c(c3c(=O)c2c1O)C=CC(C)(C)O4` [TOVOPHYLLINE A] registered an Activity of 74.7%.
